Data: ChEMBL document CHEMBL1155794, “Novel N1-substituted 1,3-dihydro-2H-benzimidazol-2-ones as potent non-nucleoside reverse transcriptase inhibitors” (Bioorg Med Chem, 2008)
Each block holds one molecule with its values, some of them ahead of it.

Columns and labels:
[1] = Selectivity index, ratio of CC50 for human MT4 cells to EC50 for HIV1 3B; type: toxicity, cell-based; conditions: read-out: Ratio CC50/EC50
[2] = Cytotoxicity against human MT4 cells; type: cell-based
In short: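 MT-4 cell viability measured after exposure to compound dilutions; CC50 taken as concentration lowering viability by 50%.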

[3] = test system: Human immunodeficiency virus 1; experiment: Antiviral activity against HIV1 3B in human MT4 cells assessed as virus-induced cytopathogenicity after 5 days; type: functional, organism-based; conditions: Human immunodeficiency virus 1, 3B, MT4, 120 h
In short: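 MT-4 cells infected and treated with serial dilutions, incubated at 37 °C for 5 days; viable cell count determined; EC50 = concentration reducing virus-induced cytopathicity by 50%.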

[4] = target: Human immunodeficiency virus type 1 reverse transcriptase (Human immunodeficiency virus 1, UniProt Q72547); experiment: Inhibition of HIV1 reverse transcriptase RNA-dependent DNA polymerase activity assessed as incorporation of radioactive dTTP into poly(rA)/oligo(DT)

Compound: Cc1cc(C)cc(Cn2c(=O)[nH]c3ccc(Cl)cc32)c1
selectivity ratio [1]: 281

Compound: Cc1cc(C)cc(S(=O)(=O)n2c(=O)[nH]c3ccc(Cl)cc32)c1
selectivity ratio [1]: 17800

Compound: O=c1[nH]c2ccc(Cl)cc2n1Cc1c(F)cccc1F
selectivity ratio [1]: > 1890
CC50 [2]: > 424000 nM

Compound: Cc1cc(C)cc(Cn2c(=O)[nH]c3ccc(C(F)(F)F)cc32)c1
EC50 [3]: 425 nM
IC50 [4]: 280 nM
selectivity ratio [1]: 88
CC50 [2]: 37400 nM

Compound: Cc1ccc2[nH]c(=O)n(S(=O)(=O)c3c(F)cccc3F)c2c1
EC50 [3]: 195 nM
IC50 [4]: 1300 nM
selectivity ratio [1]: 11
CC50 [2]: 2220 nM

Compound: O=c1[nH]c2ccc(C(F)(F)F)cc2n1Cc1c(F)cccc1F
EC50 [3]: 5500 nM
IC50 [4]: 17 nM
selectivity ratio [1]: > 77
CC50 [2]: > 424000 nM

Compound: O=c1[nH]c2cc(F)c(Cl)cc2n1Cc1cc(F)cc(F)c1
EC50 [3]: > 33900 nM
IC50 [4]: 3 nM
CC50 [2]: > 400000 nM

Compound: CC(=O)n1c(=O)n(Cc2cc(F)cc(F)c2)c2cc(Cl)ccc21
EC50 [3]: 1660 nM
IC50 [4]: 38500 nM
selectivity ratio [1]: 24
CC50 [2]: 40400 nM

Compound: Cc1cc(C)cc(S(=O)(=O)n2c(=O)[nH]c3cc(F)c(Cl)cc32)c1
EC50 [3]: 450 nM
IC50 [4]: 158 nM
selectivity ratio [1]: 310
CC50 [2]: 140000 nM

Compound: CC(=O)n1c(=O)n(Cc2c(F)cccc2F)c2cc(Cl)ccc21
EC50 [3]: 534 nM
IC50 [4]: > 100000 nM
selectivity ratio [1]: 190
CC50 [2]: 102000 nM

Compound: O=c1[nH]c2cc(F)c(Cl)cc2n1Cc1c(F)cccc1F
EC50 [3]: 29000 nM
IC50 [4]: 140 nM
selectivity ratio [1]: 9
CC50 [2]: 267000 nM

Compound: Cc1cc(C)cc(Cn2c(=O)[nH]c3cc(F)c(Cl)cc32)c1
EC50 [3]: 938 nM
IC50 [4]: > 100000 nM
selectivity ratio [1]: > 438
CC50 [2]: > 410000 nM

Compound: O=c1[nH]c2ccc(Cl)cc2n1S(=O)(=O)c1cc(F)cc(F)c1
EC50 [3]: 69 nM
IC50 [4]: 100 nM
selectivity ratio [1]: 2930
CC50 [2]: 202000 nM

Compound: O=C1Nc2ccc(Cl)cc2[C@@](C#CC2CC2)(C(F)(F)F)O1 [EFAVIRENZ]
CC50 [2]: > 6000 nM

Compound: Cc1ccnc2c1NC(=O)c1cccnc1N2C1CC1 [NEVIRAPINE]
CC50 [2]: > 15000 nM

More lines, main results first:

EC50 [3]: 6.3 nM
IC50 [4]: 100 nM
Compound: Cc1cc(C)cc(S(=O)(=O)n2c(=O)[nH]c3ccc(C)cc32)c1
selectivity ratio [1]: > 48900
CC50 [2]: > 308000 nM

EC50 [3]: > 737 nM
IC50 [4]: 160 nM
Compound: Fc1cc(F)cc(Cn2c(=S)[nH]c3ccc(Cl)cc32)c1
selectivity ratio [1]: 2
CC50 [2]: 1200 nM

EC50 [3]: 75 nM
IC50 [4]: 76900 nM
Compound: Cc1cc(C)cc(Cn2c(=O)[nH]c3ccc(C)cc32)c1
selectivity ratio [1]: 11
CC50 [2]: 856 nM

EC50 [3]: > 73000 nM
IC50 [4]: > 400000 nM
Compound: Cc1ccc2[nH]c(=O)n(Cc3cc(F)cc(F)c3)c2c1
selectivity ratio [1]: < 1
CC50 [2]: 73000 nM

EC50 [3]: 65 nM
IC50 [4]: 200 nM
Compound: Cc1ccc2[nH]c(=O)n(S(=O)(=O)c3cc(F)cc(F)c3)c2c1
selectivity ratio [1]: 360
CC50 [2]: 23400 nM

EC50 [3]: 11.7 nM
IC50 [4]: > 100000 nM
Compound: CC(=O)n1c(=O)n(Cc2cc(C)cc(C)c2)c2cc(Cl)ccc21
selectivity ratio [1]: 614
CC50 [2]: 7180 nM

EC50 [3]: 289 nM
IC50 [4]: 100 nM
Compound: O=c1[nH]c2ccc(Cl)cc2n1Cc1cc(F)cc(F)c1
selectivity ratio [1]: > 1470
CC50 [2]: > 424000 nM

EC50 [3]: 740 nM
Compound: Fc1cccc(F)c1Cn1c(=S)[nH]c2ccc(Cl)cc21
selectivity ratio [1]: 8
CC50 [2]: 5950 nM

EC50 [3]: 76 nM
IC50 [4]: 46 nM
Compound: Cc1cc(C)cc(Cn2c(=S)[nH]c3ccc(Cl)cc32)c1
selectivity ratio [1]: 4
CC50 [2]: 305 nM

EC50 [3]: 1570 nM
IC50 [4]: 30000 nM
Compound: O=c1[nH]c2ccc(Cl)cc2n1S(=O)(=O)c1c(F)cccc1F
selectivity ratio [1]: 124
CC50 [2]: 194000 nM

EC50 [3]: 18600 nM
IC50 [4]: > 100000 nM
Compound: Cc1ccc2[nH]c(=O)n(Cc3c(F)cccc3F)c2c1
selectivity ratio [1]: 13
CC50 [2]: 236000 nM
